Experimental data published in ChEMBL document CHEMBL3272325, “Structure-activity relationships of dimeric Catharanthus alkaloids. 1. Deacetylvinblastine amide (vindesine) sulfate” (J Med Chem, 1978).
Active and inactive are the calls of the source. The rule behind the calls is not given here.

Legend:
Assay type in all cases: functional, organism-based
[1] = tested on: sarcoma; test: Antitumor activity against mouse Ridgeway osteogenic sarcoma cell allografted in po dosed mouse
[2] = tested on: Mus musculus; test: Antitumor activity against Gardner lymphosarcoma cell in po dosed mouse
[3] = tested on: P388; test: Antitumor activity against mouse P388 cells allografted in mouse assessed as survival at 2.7 mg/kg/day after 1 day
Outline: (§1)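 P388 ascites implanted ip in mice; sulfate salts dosed either daily or as a single dose on day 1, 10 animals per group. Survivors per total were recorded, median life span was calculated using all deaths and survivors, and percent increase of life span was reported.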

[4] = tested on: P388; test: Antitumor activity against mouse P388 cells allografted in mouse assessed as survival at 1.8 mg/kg/day after 1 day; outline: as §1
[5] = tested on: P388; test: Antitumor activity against mouse P388 cells allografted in mouse assessed as survival at 0.10 mg/kg/day administered from day 1 to day 9; outline: as §1
[6] = tested on: P388; test: Antitumor activity against mouse P388 cells allografted in mouse assessed as survival at 4 mg/kg/day after 1 day; outline: as §1
[7] = tested on: Leukemia cell; test: Antitumor activity against human leukemia cells allografted in human assessed as remission of nonlymphocytic leukemia at 3 to 4 mg/m'2, iv once weekly dosed through push technique
[8] = tested on: Leukemia cell; test: Antitumor activity against human leukemia cells allografted in human assessed as remission of acute lymphocytic leukemia at 3 to 4 mg/m'2, iv once weekly dosed through push technique

CC[C@]1(O)C[C@@H]2CN(CCc3c([nH]c4ccccc34)[C@@](C(=O)OC)(c3cc4c(cc3OC)N(C)[C@H]3[C@@](O)(C(N)=O)[C@H](O)[C@]5(CC)C=CCN6CC[C@]43[C@@H]65)C2)C1
Activity [1]: inactive | Activity [2]: inactive | Activity [3]: inactive | Activity [4]: inactive | Activity [5]: inactive | Activity [6]: inactive | Activity [7]: Active | Activity [8]: Active
